{
  "source": "ChEMBL document CHEMBL5303300",
  "about": "“EUbOPEN Chemogenomics Library - Multiplex” (2023)",
  "key": {"[1]": {"system": "HEK-293T", "assay": "Multiplex assay against HEK293T", "assay_type": "toxicity, cell-based", "settings": "human, number of replicates 2", "procedure,_shortened": "(§1)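 Tubulin, mitochondrial-mass and membrane-permeability phenotypes are per cents of healthy-nucleus cells. Cells were gated by CellPathfinder machine learning into Hoechst high-intensity objects or normal cells, normal cells into healthy, pyknosed or fragmented nuclei, and pyknosed cells into mitotic or apoptotic. Before that, live cells stained at seeding with Hoechst33342, BioTracker Green Microtubule Cytoskeleton Dye, MitoTracker Red and Annexin V Alexa Fluor 680 were imaged on a CQ1 microscope at 37°C and 5% CO2 after compound addition.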"}, "[2]": {"system": "Fibroblast", "assay": "Multiplex assay against human fibroblast", "assay_type": "toxicity, cell-based", "settings": "12 h, number of replicates 2", "procedure,_shortened": "as §1"}, "[3]": {"settings": "12 h, 1 µM, compound concentration 1 uM"}, "[4]": {"settings": "12 h, 10 µM, compound concentration 10 uM"}, "[5]": {"settings": "24 h, 1 µM, compound concentration 1 uM"}, "[6]": {"settings": "24 h, 10 µM, compound concentration 10 uM"}, "[7]": {"settings": "48 h, 1 µM, compound concentration 1 uM"}, "[8]": {"settings": "48 h, 10 µM, compound concentration 10 uM"}, "[9]": {"settings": "1 µM, compound concentration 1 uM"}, "[10]": {"settings": "10 µM, compound concentration 10 uM"}},
  "note": "“And” between values parts separate entries of the source, which are not always exact repeats. Equal entries are not always repeated.",
  "data": [
    {"smiles": "CN1CCc2cc(Nc3ncc(C(F)(F)F)c(NCc4cc[nH]n4)n3)ccc2C1", "values": [
      {"measurement": "Population Apoptotic (%)", "setting": "[1]; [3]", "value": "85% and 72%"},
      {"measurement": "Population Fragmented Nuclei (%)", "setting": "[1]; [3]", "value": "4% and 3%"},
      {"measurement": "Population Healthy Nuclei (%)", "setting": "[1]; [3]", "value": "77% and 78%"},
      {"measurement": "Population Hoechst High Intensity Objects (%)", "setting": "[1]; [3]", "value": "14% and 11%"},
      {"measurement": "Population Membrane Permeable-Phenotype (%)", "setting": "[1]; [3]", "value": 1, "unit": "%"},
      {"measurement": "Population Mitochondria Different-Phenotype (%)", "setting": "[1]; [3]", "value": "41% and 47%"},
      {"measurement": "Population Mitotic Cells (%)", "setting": "[1]; [3]", "value": "14% and 27%"},
      {"measurement": "Population Normal (%)", "setting": "[1]; [3]", "value": "85% and 88%"},
      {"measurement": "Population Pyknosed Nuclei (%)", "setting": "[1]; [3]", "value": 17, "unit": "%"},
      {"measurement": "Population Tubulin-Different-Phenotype (%)", "setting": "[1]; [3]", "value": "35% and 44%"},
      {"measurement": "Total Cell Count", "setting": "[1]; [3]", "value": "280 and 291"},
      {"measurement": "Population Apoptotic (%)", "setting": "[1]; [4]", "value": "64% and 85%"},
      {"measurement": "Population Fragmented Nuclei (%)", "setting": "[1]; [4]", "value": 5, "unit": "%"},
      {"measurement": "Population Healthy Nuclei (%)", "setting": "[1]; [4]", "value": 89, "unit": "%"},
      {"measurement": "Population Hoechst High Intensity Objects (%)", "setting": "[1]; [4]", "value": "10% and 13%"},
      {"measurement": "Population Membrane Permeable-Phenotype (%)", "setting": "[1]; [4]", "value": 0, "unit": "%"},
      {"measurement": "Population Mitochondria Different-Phenotype (%)", "setting": "[1]; [4]", "value": "38% and 43%"},
      {"measurement": "Population Mitotic Cells (%)", "setting": "[1]; [4]", "value": "35% and 14%"},
      {"measurement": "Population Normal (%)", "setting": "[1]; [4]", "value": "89% and 86%"},
      {"measurement": "Population Pyknosed Nuclei (%)", "setting": "[1]; [4]", "value": 5, "unit": "%"},
      {"measurement": "Population Tubulin-Different-Phenotype (%)", "setting": "[1]; [4]", "value": "66% and 70%"},
      {"measurement": "Total Cell Count", "setting": "[1]; [4]", "value": "377 and 312"},
      {"measurement": "Population Apoptotic (%)", "setting": "[1]; [5]", "value": "83% and 72%"},
      {"measurement": "Population Fragmented Nuclei (%)", "setting": "[1]; [5]", "value": "4% and 5%"},
      {"measurement": "Population Healthy Nuclei (%)", "setting": "[1]; [5]", "value": "81% and 73%"},
      {"measurement": "Population Hoechst High Intensity Objects (%)", "setting": "[1]; [5]", "value": "20% and 13%"},
      {"measurement": "Population Membrane Permeable-Phenotype (%)", "setting": "[1]; [5]", "value": 0, "unit": "%"},
      {"measurement": "Population Mitochondria Different-Phenotype (%)", "setting": "[1]; [5]", "value": "37% and 43%"},
      {"measurement": "Population Mitotic Cells (%)", "setting": "[1]; [5]", "value": "16% and 27%"},
      {"measurement": "Population Normal (%)", "setting": "[1]; [5]", "value": "79% and 86%"},
      {"measurement": "Population Pyknosed Nuclei (%)", "setting": "[1]; [5]", "value": "14% and 20%"},
      {"measurement": "Population Tubulin-Different-Phenotype (%)", "setting": "[1]; [5]", "value": "38% and 42%"},
      {"measurement": "Total Cell Count", "setting": "[1]; [5]", "value": "267 and 261"},
      {"measurement": "Population Apoptotic (%)", "setting": "[1]; [6]", "value": "63% and 80%"},
      {"measurement": "Population Fragmented Nuclei (%)", "setting": "[1]; [6]", "value": "5% and 4%"},
      {"measurement": "Population Healthy Nuclei (%)", "setting": "[1]; [6]", "value": 87, "unit": "%"},
      {"measurement": "Population Hoechst High Intensity Objects (%)", "setting": "[1]; [6]", "value": "11% and 13%"},
      {"measurement": "Population Membrane Permeable-Phenotype (%)", "setting": "[1]; [6]", "value": "1% and 0%"},
      {"measurement": "Population Mitochondria Different-Phenotype (%)", "setting": "[1]; [6]", "value": "58% and 60%"},
      {"measurement": "Population Mitotic Cells (%)", "setting": "[1]; [6]", "value": "36% and 20%"},
      {"measurement": "Population Normal (%)", "setting": "[1]; [6]", "value": "88% and 86%"},
      {"measurement": "Population Pyknosed Nuclei (%)", "setting": "[1]; [6]", "value": "7% and 8%"},
      {"measurement": "Population Tubulin-Different-Phenotype (%)", "setting": "[1]; [6]", "value": "73% and 71%"},
      {"measurement": "Total Cell Count", "setting": "[1]; [6]", "value": "315 and 284"},
      {"measurement": "Population Apoptotic (%)", "setting": "[1]; [7]", "value": "80% and 72%"},
      {"measurement": "Population Fragmented Nuclei (%)", "setting": "[1]; [7]", "value": "7% and 5%"},
      {"measurement": "Population Healthy Nuclei (%)", "setting": "[1]; [7]", "value": 79, "unit": "%"},
      {"measurement": "Population Hoechst High Intensity Objects (%)", "setting": "[1]; [7]", "value": "16% and 14%"},
      {"measurement": "Population Membrane Permeable-Phenotype (%)", "setting": "[1]; [7]", "value": 1, "unit": "%"},
      {"measurement": "Population Mitochondria Different-Phenotype (%)", "setting": "[1]; [7]", "value": "40% and 36%"},
      {"measurement": "Population Mitotic Cells (%)", "setting": "[1]; [7]", "value": "19% and 27%"},
      {"measurement": "Population Normal (%)", "setting": "[1]; [7]", "value": "83% and 85%"},
      {"measurement": "Population Pyknosed Nuclei (%)", "setting": "[1]; [7]", "value": "13% and 15%"},
      {"measurement": "Population Tubulin-Different-Phenotype (%)", "setting": "[1]; [7]", "value": 36, "unit": "%"},
      {"measurement": "Total Cell Count", "setting": "[1]; [7]", "value": "285 and 307"},
      {"measurement": "Population Apoptotic (%)", "setting": "[1]; [8]", "value": "46% and 75%"},
      {"measurement": "Population Fragmented Nuclei (%)", "setting": "[1]; [8]", "value": "3% and 4%"},
      {"measurement": "Population Healthy Nuclei (%)", "setting": "[1]; [8]", "value": "84% and 82%"},
      {"measurement": "Population Hoechst High Intensity Objects (%)", "setting": "[1]; [8]", "value": "14% and 18%"},
      {"measurement": "Population Membrane Permeable-Phenotype (%)", "setting": "[1]; [8]", "value": "0% and 1%"},
      {"measurement": "Population Mitochondria Different-Phenotype (%)", "setting": "[1]; [8]", "value": "65% and 67%"},
      {"measurement": "Population Mitotic Cells (%)", "setting": "[1]; [8]", "value": "53% and 25%"},
      {"measurement": "Population Normal (%)", "setting": "[1]; [8]", "value": "85% and 81%"},
      {"measurement": "Population Pyknosed Nuclei (%)", "setting": "[1]; [8]", "value": "11% and 12%"},
      {"measurement": "Population Tubulin-Different-Phenotype (%)", "setting": "[1]; [8]", "value": "71% and 72%"},
      {"measurement": "Total Cell Count", "setting": "[1]; [8]", "value": "303 and 280"},
      {"measurement": "Population Apoptotic (%)", "setting": "[2]; [9]", "value": "63% and 62%"},
      {"measurement": "Population Fragmented Nuclei (%)", "setting": "[2]; [9]", "value": "7% and 19%"},
      {"measurement": "Population Healthy Nuclei (%)", "setting": "[2]; [9]", "value": "63% and 58%"},
      {"measurement": "Population Hoechst High Intensity Objects (%)", "setting": "[2]; [9]", "value": 0, "unit": "%"},
      {"measurement": "Population Membrane Permeable-Phenotype (%)", "setting": "[2]; [9]", "value": "3% and 6%"},
      {"measurement": "Population Mitochondria Different-Phenotype (%)", "setting": "[2]; [9]", "value": "0% and 1%"},
      {"measurement": "Population Mitotic Cells (%)", "setting": "[2]; [9]", "value": "36% and 37%"},
      {"measurement": "Population Normal (%)", "setting": "[2]; [9]", "value": 100, "unit": "%"},
      {"measurement": "Population Pyknosed Nuclei (%)", "setting": "[2]; [9]", "value": "28% and 22%"},
      {"measurement": "Population Tubulin-Different-Phenotype (%)", "setting": "[2]; [9]", "value": "1% and 4%"},
      {"measurement": "Total Cell Count", "setting": "[2]; [9]", "value": "133 and 168"},
      {"measurement": "Population Apoptotic (%)", "setting": "[2]; [10]", "value": "70% and 60%"},
      {"measurement": "Population Fragmented Nuclei (%)", "setting": "[2]; [10]", "value": "19% and 24%"},
      {"measurement": "Population Healthy Nuclei (%)", "setting": "[2]; [10]", "value": "60% and 63%"},
      {"measurement": "Population Hoechst High Intensity Objects (%)", "setting": "[2]; [10]", "value": 0, "unit": "%"},
      {"measurement": "Population Membrane Permeable-Phenotype (%)", "setting": "[2]; [10]", "value": "9% and 11%"},
      {"measurement": "Population Mitochondria Different-Phenotype (%)", "setting": "[2]; [10]", "value": 1, "unit": "%"},
      {"measurement": "Population Mitotic Cells (%)", "setting": "[2]; [10]", "value": "29% and 40%"},
      {"measurement": "Population Normal (%)", "setting": "[2]; [10]", "value": 100, "unit": "%"}
    ]}
  ]
}
